Experimental data taken from ChEMBL document CHEMBL1121715, “New antiarrhythmic agents. 4. 1'-(Aminoalkyl)-1,2,3,4-tetrahydronaphthalene-1-spiro-3'-pyrrolidine-2',5'-dione derivatives” (J Med Chem, 1981).
Values joined by “and” are separate entries in the source; they are usually repeats but may differ in a detail not shown here. Identical values can stand only once.

Columns and labels:
Mus musculus [1] = assay: Protection against chloroform induced arrhythmias in mice after subcutaneous administration at 100 mg/kg dose.; assay type: functional
Summary of the method: (§1)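 Groups of 10 unanesthetized mice got sc injection of drug in 0.9% saline. After 20 min observation they were placed one by one in chloroform-vapor-saturated air. When breathing stopped, the thorax was opened and the heart inspected by eye; coordinated ventricular contractions counted as protected.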

Canis familiaris [2] = assay: Ventricular rate was measured in anesthetized dog at 0.026 dose; assay type: functional, Canis lupus familiaris, Heart
Mus musculus [3] = species: Mus musculus; assay: Percentage toxicity measured as loss of righting reflex.; assay type: organism-based; details: in vivo
Summary of the method: (§2)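 Mice (groups of 10) were dosed sc with drug in 0.9% saline and watched for 20 min for overt toxicity (ataxia, convulsions, loss of righting reflex, death) before chloroform exposure.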

Canis familiaris [4] = assay: % ectopic beats was measured in anesthetized dog at 0.053 dose; assay type: functional, Canis lupus familiaris, Heart; details: in the assay text read “unanesthetized” for “anesthetized”
Summary of the method: (§3)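 Adult female dogs (6.7–14.5 kg) had the left anterior descending coronary artery ligated in two stages the day before testing. Dogs were unanesthetized. Ectopic beats (% of ventricular rate) and mean arterial pressure were read at maximal antiarrhythmic effect against the cumulative dose.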

Mus musculus [5] = species: Mus musculus; assay: Percentage toxicity measured as ataxia.; assay type: organism-based; details: in vivo; summary of the method: as §2
Canis familiaris [6] = assay: % ectopic beats was measured in anesthetized dog at 0.026 dose; assay type: functional, Canis lupus familiaris, Heart; details: in the assay text read “unanesthetized” for “anesthetized”; summary of the method: as §3
Canis familiaris [7] = assay: MABP value was measured in anesthetized dog at 0.026 dose; assay type: functional, Canis lupus familiaris; details: in the assay text read “unanesthetized dog” for “anesthetized dog”; summary of the method: as §3
Canis familiaris [8] = species: Canis familiaris; assay: (§4) The dose at which toxicity was measured; assay type: organism-based, Canis lupus familiaris; details: dog, in vivo
Summary of the method: (§5)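 Adult female dogs (6.7–14.5 kg) had two-stage ligation of the left anterior descending coronary artery the day before testing. After control ventricular rate, % ectopic beats and mean arterial pressure were recorded, the drug (HCl salt, isotonic solution) was infused iv without anesthesia at 0.1, 0.5 or 1.0 (mg/kg)/min, mostly 0.5. Infusion continued until the arrhythmia was abolished or cardiovascular/CNS toxicity appeared. Cumulative dose is given in mmol/kg; toxicity included convulsion and P-R prolongation ≥25%.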

[9] = Percentage toxicity measured as death of mice.; assay type: organism-based; design: concentration or dose not given beside the values; details: mouse, in vivo; read-out: Death
Canis familiaris [10] = assay: Ventricular rate was measured in anesthetized dog at 0.053 dose; assay type: functional, Canis lupus familiaris, Heart; details: in the assay text read “unanesthetized dog” for “anesthetized dog”; summary of the method: as §5
Mus musculus [11] = species: Mus musculus; assay: Percentage toxicity measured as convulsions.; assay type: organism-based; details: in vivo; summary of the method: as §2
Mus musculus [12] = assay: Protection against chloroform induced arrhythmias was measured in mice after sc administration at given dose; assay type: functional; summary of the method: as §1
Canis familiaris [13] = species: Canis familiaris; assay: as §4; assay type: organism-based, Canis lupus familiaris; design: unit: mmol/kg; details: dog, in vivo; summary of the method: as §5
Canis familiaris [14] = assay: MABP value was measured in anesthetized dog at 0.053 dose; assay type: functional, Canis lupus familiaris; details: in the assay text read “unanesthetized dog” for “anesthetized dog”; summary of the method: as §5
Canis familiaris [15] = species: Canis familiaris; assay: Toxicity of blood level was measured; assay type: organism-based, Canis lupus familiaris; details: dog, in vivo
Summary of the method: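 In coronary-ligated conscious dogs under iv infusion, blood was sampled at toxicity. Drug was extracted with methylene chloride at pH 10.3 (ammonium citrate/ammonia) with another analogue as internal standard, then derivatized with heptafluorobutyrylimidazole. Assay was GC-FID on 3% JXR, quantified from drug/internal standard peak-height ratio against standard curves; results in μmol/mL.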

Canis familiaris [16] = species: Canis familiaris; assay: Toxicity of the compound; assay type: organism-based, Canis lupus familiaris; details: dog, in vivo; summary of the method: as §5
Canis familiaris [17] = assay: % ectopic beats was measured in anesthetized dog at 0.005 dose.; assay type: functional, Canis lupus familiaris, Heart; details: in the assay text read “unanesthetized” for “anesthetized”; summary of the method: as §3
Canis familiaris [18] = assay: MABP value was measured in anesthetized dog at 0.042 dose.; assay type: functional, Canis lupus familiaris; details: in the assay text read “unanesthetized dog” for “anesthetized dog”; summary of the method: as §5
Canis familiaris [19] = assay: MABP value was measured in anesthetized dog at 0.021d ose.; assay type: functional, Canis lupus familiaris; details: in the assay text read “unanesthetized dog” for “anesthetized dog”; summary of the method: as §3
Mus musculus [20] = assay: Protection against chloroform induced arrhythmias was measured in mice after sc administration at given dose.; assay type: functional; details: Mus musculus, sc; read-out: ED50; summary of the method: as §1
Canis familiaris [21] = species: Canis familiaris; assay: Blood level was measured in […] at 0.017 dose.; assay type: functional, Canis lupus familiaris
Canis familiaris [22] = assay: MABP value was measured in anesthetized dog at 0.017 dose.; assay type: functional, Canis lupus familiaris; details: in the assay text read “unanesthetized dog” for “anesthetized dog”; summary of the method: as §3
Canis familiaris [23] = assay: Ventricular rate was measured in anesthetized dog at 0.042 dose; assay type: functional, Canis lupus familiaris, Heart; details: in the assay text read “unanesthetized dog” for “anesthetized dog”; summary of the method: as §5
Canis familiaris [24] = assay: % ectopic beats was measured in anesthetized dog at 0.029 dose.; assay type: functional, Canis lupus familiaris, Heart; details: in the assay text read “unanesthetized” for “anesthetized”; summary of the method: as §3
Canis familiaris [25] = assay: Ventricular rate was measured in anesthetized dog at given 0.017 dose; assay type: functional, Canis lupus familiaris, Heart; details: in the assay text read “unanesthetized” for “anesthetized”
Summary of the method: (§6)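 Adult female dogs (6.7–14.5 kg) had ventricular arrhythmias from two-stage ligation of the left anterior descending coronary artery the day before. Ventricular rate (bpm) was read at maximal antiarrhythmic effect against cumulative dose.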

Canis familiaris [26] = assay: MABP value was measured in anesthetized dog at 0.026 dose.; assay type: functional, Canis lupus familiaris; details: in the assay text read “unanesthetized dog” for “anesthetized dog”; summary of the method: as §3
Canis familiaris [27] = assay: MABP value was measured in anesthetized dog at 0.005 dose.; assay type: functional, Canis lupus familiaris; details: in the assay text read “unanesthetized dog” for “anesthetized dog”; summary of the method: as §3
Canis familiaris [28] = assay: Ventricular rate was measured in anesthetized dog at 0.029 dose; assay type: functional, Canis lupus familiaris, Heart; details: in the assay text read “unanesthetized dog” for “anesthetized dog”; summary of the method: as §5
Canis familiaris [29] = assay: MABP value was measured in anesthetized dog at 0.029 dose.; assay type: functional, Canis lupus familiaris; details: in the assay text read “unanesthetized dog” for “anesthetized dog”; summary of the method: as §3
Canis familiaris [30] = species: Canis familiaris; assay: The dose at which toxicity was measured.; assay type: organism-based, Canis lupus familiaris; details: dog, in vivo; summary of the method: as §5
Canis familiaris [31] = assay: Blood level was measured in anesthetized dog at 0.029 dose.; assay type: functional, Canis lupus familiaris
Canis familiaris [32] = assay: % ectopic beats was measured in anesthetized dog at 0.042 dose.; assay type: functional, Canis lupus familiaris, Heart; details: in the assay text read “unanesthetized” for “anesthetized”; summary of the method: as §3
Canis familiaris [33] = assay: % ectopic beats was measured in anesthetized dog at 0.017 dose.; assay type: functional, Canis lupus familiaris, Heart; details: in the assay text read “unanesthetized” for “anesthetized”; summary of the method: as §3
Canis familiaris [34] = assay: Ventricular rate was measured in anesthetized dog at 0.005 dose; assay type: functional, Canis lupus familiaris, Heart; details: in the assay text read “unanesthetized dog” for “anesthetized dog”; summary of the method: as §5
Canis familiaris [35] = assay: % ectopic beats was measured in anesthetized dog at 0.021d ose.; assay type: functional, Canis lupus familiaris, Heart; details: in the assay text read “unanesthetized” for “anesthetized”; summary of the method: as §3
Canis familiaris [36] = assay: Ventricular rate was measured in anesthetized dog at 0.021 dose; assay type: functional, Canis lupus familiaris, Heart; details: in the assay text read “unanesthetized dog” for “anesthetized dog”; summary of the method: as §5
Canis familiaris [37] = assay: % ectopic beats was measured in anesthetized dog at 0.026 dose.; assay type: functional, Canis lupus familiaris, Heart; details: in the assay text read “unanesthetized” for “anesthetized”; summary of the method: as §3
Canis familiaris [38] = assay: MABP value was measured in anesthetized dog at 0.21+/-0.19 dose.; assay type: functional, Canis lupus familiaris
Mus musculus [39] = assay: Ataxia was measured in mice after sc administration at given dose.; assay type: functional
Summary of the method: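 Mice in groups of 10 received drug sc in 0.9% saline and were watched 20 min for overt toxicity before chloroform exposure. At least three doses were given.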

Canis familiaris [40] = assay: Ventricular rate was measured in anesthetized dog at 0.21+/-0.19 dose; assay type: functional, Canis lupus familiaris, Heart; details: in the assay text read “unanesthetized” for “anesthetized”; summary of the method: as §6
Canis familiaris [41] = assay: % ectopic beats was measured in anesthetized dog at 0.21+/-0.19 dose; 4+/-3; assay type: functional, Canis lupus familiaris, Heart

## CCN(CC)CCN1C(=O)CC2(CCCc3ccc(O)cc32)C1=O (stereo not given)
Mus musculus [1]
  Protection: 90%
Canis familiaris [2]
  Ventricular rate: 132 beats min-1
Mus musculus [3]
  Loss of righting reflex: 0%
Canis familiaris [4]
  Etopic beats: 7%
Mus musculus [5]
  Ataxia: 0%
Canis familiaris [6]
  Etopic beats: 3%
Canis familiaris [7]
  MABP: 130 mmHg
Canis familiaris [8]
  Cumulative dose: 0.042
[9]
  mortality: 0%
Canis familiaris [10]
  Ventricular rate: 102 beats min-1
Mus musculus [11]
  Convulsion: 0%
Mus musculus [12]
  ED50: 150 µmol/kg
Canis familiaris [13]
  Cumulative dose: 0.026 mM/kg
Canis familiaris [14]
  MABP: 135 mmHg

## CCN(CC)CCCCN1C(=O)CC2(CCCc3ccc(O)cc32)C1=O (stereo not given)
Mus musculus [1]
  Protection: 100%
Canis familiaris [15]
  Blood level: > 28 µM
Canis familiaris [16]
  Blood level: 0.01 uM ml-1
Canis familiaris [2]
  Ventricular rate: 132 beats min-1
Canis familiaris [17]
  Etopic beats: 2%
Canis familiaris [18]
  MABP: 100 mmHg
Canis familiaris [19]
  MABP: 70 mmHg
Mus musculus [20]
  ED50: 130 µmol/kg
Mus musculus [3]
  Loss of righting reflex: 0%
Canis familiaris [21]
  Blood level: 0.016 uM ml-1
Mus musculus [5]
  Ataxia: 0%
Canis familiaris [22]
  MABP: 95 mmHg
Canis familiaris [23]
  Ventricular rate: 147 beats min-1
Canis familiaris [24]
  Etopic beats: 0%
Canis familiaris [25]
  Ventricular rate: 153 beats min-1
Canis familiaris [26]
  MABP: 90 mmHg
Canis familiaris [27]
  MABP: 80 mmHg
Canis familiaris [28]
  Ventricular rate: 141 beats min-1
Canis familiaris [29]
  MABP: 90 mmHg
Canis familiaris [30]
  Cumulative dose: 0.063
Canis familiaris [31]
  Blood level: 0.007 uM ml-1
[9]
  mortality: 0%
Canis familiaris [32]
  Etopic beats: 0%
Canis familiaris [33]
  Etopic beats: 2%
Canis familiaris [34]
  Ventricular rate: 162 beats min-1
Canis familiaris [35]
  Etopic beats: 0%
Mus musculus [11]
  Convulsion: 0%
Canis familiaris [36]
  Ventricular rate: 168 beats min-1
Canis familiaris [13]
  Cumulative dose: > 0.058 and > 0.126
Canis familiaris [37]
  Etopic beats: 0%

## CCN(CC)CC(=O)Nc1c(C)cccc1C [LIDOCAINE]
Mus musculus [1]
  Protection: 100%
Canis familiaris [38]
  MABP: 101 mmHg
Mus musculus [20]
  ED50: 260 µmol/kg
Mus musculus [39]
  ED50: 180 µmol/kg
Mus musculus [3]
  Loss of righting reflex: 100%
Mus musculus [5]
  Ataxia: 100%
Canis familiaris [30]
  Cumulative dose: 0.27
Canis familiaris [40]
  Ventricular rate: 133 beats min-1
[9]
  mortality: 0%
Mus musculus [11]
  Convulsion: 100%
Canis familiaris [41]
  Etopic beats: 4%
